Measurements as given in ChEMBL document CHEMBL1132701, “Orally active isoxazoline glycoprotein IIb/IIIa antagonists with extended duration of action” (J Med Chem, 1999).

Key:
[1] = species: Homo sapiens; assay: The compound was tested for their ability to inhibit ADP-stimulated platelet aggregation in human platelet rich plasma; format: functional
In short: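 IC50 for inhibition of ADP-induced aggregation in human platelet-rich plasma, determined in three donors.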

[2] = tested on: Canis familiaris; assay: Compounds having IC50 values less than 100 nM in the PRP assay were assessed for their ability to inhibit ex vivo platelet aggregation in dogs after 5 hr of administration of iv bolus dose of 0.025 mg/kg; format: functional; details: Canis lupus familiaris
In short: (§1)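 Dogs received an iv bolus, mostly 0.025 mg/kg, with some tested at 0.05 mg/kg. Blood was sampled at 1, 5 and 24 h postdose. Ex vivo platelet aggregation was stimulated with ADP (100 μM) and reported as % inhibition; n = 2.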

[3] = tested on: Canis familiaris; assay: Inhibition of ex vivo platelet aggregation in dogs after 24 hr of administration of iv bolus dose of 0.025 mg/kg; format: functional; details: Canis lupus familiaris; in short: as §1
[4] = tested on: Canis familiaris; assay: Inhibition of ex vivo platelet aggregation in dogs after 24 hr of administration of oral dose of 0.1 mg/kg; format: functional; details: Canis lupus familiaris
[5] = tested on: Canis familiaris; assay: Inhibition of ex vivo platelet aggregation in dogs after 1 hr of administration of oral dose of 0.1 mg/kg; format: functional; details: Canis lupus familiaris
[6] = species: Canis familiaris; assay: The compound was tested for their ability to inhibit ADP-stimulated platelet aggregation in dog platelet rich plasma; format: functional; details: Canis lupus familiaris
[7] = molecular target: Integrin alpha-V/beta-3 (Homo sapiens, UniProt P05106+P06756); assay: Inhibitory activity against […] integrin; format: protein-complex assay
[8] = molecular target: Integrin alpha-4/beta-1 (Homo sapiens, UniProt P05556+P13612); assay: Inhibitory activity against alpha4-beta1 integrin; format: protein-complex assay
[9] = molecular target: Integrin alpha-V/beta-5 (Homo sapiens) (UniProt P06756+P18084); assay: Inhibitory activity against alphaV-beta5 integrin at 10 uM; format: protein-complex assay
[10] = molecular target: Integrin alpha-IIb/beta-3 (Canis familiaris); assay: Dissociation constant for activated Fibrinogen Receptor
[11] = molecular target: Integrin alpha-IIb/beta-3 (Canis familiaris); assay: Dissociation constant for unactivated Fibrinogen Receptor
[12] = molecular target: Integrin alpha-5/beta-1 (Homo sapiens) (UniProt P05556+P08648); assay: Inhibitory activity against alpha5-beta1 integrin at 10 uM
[13] = tested on: Canis familiaris; assay: Inhibition of ex vivo platelet aggregation in dogs after 6 hr of administration of oral dose of 0.1 mg/kg; details: Canis lupus familiaris
[14] = tested on: Canis familiaris; assay: Inhibition of ex vivo platelet aggregation in dogs after 2 hr of administration of oral dose of 0.1 mg/kg; details: Canis lupus familiaris
[15] = tested on: Canis familiaris; assay: Inhibition of ex vivo platelet aggregation in dogs after 6 hr of administration of oral dose of 0.1 mg/kg; details: Canis lupus familiaris; remark: listed apart in the source
[16] = tested on: Canis familiaris; assay: Inhibition of ex vivo platelet aggregation in dogs after 24 hr of administration of oral dose of 0.1 mg/kg; details: Canis lupus familiaris
[17] = molecular target: Integrin alpha-IIb/beta-3 (Canis familiaris); assay: Dissociation constant for unactivated Fibrinogen Receptor; remark: listed apart in the source

Integrin alpha-V/beta-3, sequence (P05106 27-788 limits assumed): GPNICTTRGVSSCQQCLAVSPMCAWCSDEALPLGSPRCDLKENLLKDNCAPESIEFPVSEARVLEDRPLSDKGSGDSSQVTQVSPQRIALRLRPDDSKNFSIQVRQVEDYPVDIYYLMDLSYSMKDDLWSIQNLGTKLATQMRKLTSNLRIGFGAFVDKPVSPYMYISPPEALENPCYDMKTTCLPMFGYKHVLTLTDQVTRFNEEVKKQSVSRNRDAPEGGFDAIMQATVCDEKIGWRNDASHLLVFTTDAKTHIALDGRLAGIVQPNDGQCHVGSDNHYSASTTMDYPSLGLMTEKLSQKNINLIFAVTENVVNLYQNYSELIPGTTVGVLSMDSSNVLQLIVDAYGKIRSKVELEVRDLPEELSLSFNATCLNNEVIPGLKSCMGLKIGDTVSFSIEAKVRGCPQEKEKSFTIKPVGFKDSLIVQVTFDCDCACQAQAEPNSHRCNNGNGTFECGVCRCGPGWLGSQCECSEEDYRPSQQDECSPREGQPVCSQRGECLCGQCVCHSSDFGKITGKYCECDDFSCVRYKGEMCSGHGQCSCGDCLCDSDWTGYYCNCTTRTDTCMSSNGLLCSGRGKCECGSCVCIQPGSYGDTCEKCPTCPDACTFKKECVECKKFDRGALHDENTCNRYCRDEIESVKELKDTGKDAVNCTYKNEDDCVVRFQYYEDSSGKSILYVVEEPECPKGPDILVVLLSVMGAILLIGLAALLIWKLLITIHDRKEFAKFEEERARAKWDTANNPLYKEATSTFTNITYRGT
Integrin alpha-V/beta-3, sequence (P06756 31-889 limits assumed): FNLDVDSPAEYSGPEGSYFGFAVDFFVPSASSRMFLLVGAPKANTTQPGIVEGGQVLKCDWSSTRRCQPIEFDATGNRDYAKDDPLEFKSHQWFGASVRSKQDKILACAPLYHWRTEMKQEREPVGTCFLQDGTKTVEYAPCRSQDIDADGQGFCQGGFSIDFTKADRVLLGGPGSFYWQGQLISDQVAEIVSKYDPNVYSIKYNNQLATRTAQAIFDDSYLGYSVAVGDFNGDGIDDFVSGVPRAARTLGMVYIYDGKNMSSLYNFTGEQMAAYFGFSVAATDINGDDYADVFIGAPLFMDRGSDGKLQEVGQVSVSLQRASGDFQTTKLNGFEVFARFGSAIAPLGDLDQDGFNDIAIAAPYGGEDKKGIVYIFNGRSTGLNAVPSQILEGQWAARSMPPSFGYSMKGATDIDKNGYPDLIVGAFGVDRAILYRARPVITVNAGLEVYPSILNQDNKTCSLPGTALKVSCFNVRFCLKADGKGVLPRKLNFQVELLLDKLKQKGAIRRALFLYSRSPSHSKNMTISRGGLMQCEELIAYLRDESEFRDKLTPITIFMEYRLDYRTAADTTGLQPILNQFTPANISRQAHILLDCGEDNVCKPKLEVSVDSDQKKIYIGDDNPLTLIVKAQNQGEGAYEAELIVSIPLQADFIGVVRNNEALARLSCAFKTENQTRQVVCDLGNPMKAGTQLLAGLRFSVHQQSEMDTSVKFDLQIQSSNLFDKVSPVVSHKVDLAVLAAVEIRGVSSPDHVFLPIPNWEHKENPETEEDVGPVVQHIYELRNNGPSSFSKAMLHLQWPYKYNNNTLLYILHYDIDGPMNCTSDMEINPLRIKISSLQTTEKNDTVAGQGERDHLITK
Integrin alpha-V/beta-3, sequence (P06756 891-1048 limits assumed): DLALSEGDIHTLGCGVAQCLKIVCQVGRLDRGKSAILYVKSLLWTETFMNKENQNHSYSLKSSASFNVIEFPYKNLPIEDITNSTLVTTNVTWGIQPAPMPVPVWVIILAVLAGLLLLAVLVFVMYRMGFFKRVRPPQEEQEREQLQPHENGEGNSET
Integrin alpha-4/beta-1, sequence (P05556 whole entry): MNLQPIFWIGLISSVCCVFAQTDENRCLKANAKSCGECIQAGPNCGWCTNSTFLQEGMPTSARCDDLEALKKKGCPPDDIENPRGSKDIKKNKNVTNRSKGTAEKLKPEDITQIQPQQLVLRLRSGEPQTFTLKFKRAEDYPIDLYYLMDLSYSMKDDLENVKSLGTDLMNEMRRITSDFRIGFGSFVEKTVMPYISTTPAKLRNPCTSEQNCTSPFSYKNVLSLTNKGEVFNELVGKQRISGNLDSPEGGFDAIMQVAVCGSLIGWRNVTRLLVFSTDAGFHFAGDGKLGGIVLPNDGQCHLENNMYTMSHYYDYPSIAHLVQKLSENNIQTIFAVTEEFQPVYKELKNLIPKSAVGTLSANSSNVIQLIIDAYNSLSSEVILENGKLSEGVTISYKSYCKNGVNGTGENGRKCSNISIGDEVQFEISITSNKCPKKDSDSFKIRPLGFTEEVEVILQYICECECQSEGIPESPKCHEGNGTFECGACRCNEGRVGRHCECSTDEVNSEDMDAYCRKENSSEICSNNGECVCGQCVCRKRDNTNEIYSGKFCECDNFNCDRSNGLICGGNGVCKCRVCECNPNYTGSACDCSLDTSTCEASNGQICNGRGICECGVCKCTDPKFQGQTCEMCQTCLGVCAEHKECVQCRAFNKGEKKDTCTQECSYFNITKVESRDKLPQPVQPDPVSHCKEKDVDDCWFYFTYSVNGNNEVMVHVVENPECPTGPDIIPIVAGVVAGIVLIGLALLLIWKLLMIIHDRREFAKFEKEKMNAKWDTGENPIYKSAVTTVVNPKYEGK
Integrin alpha-4/beta-1, sequence (P13612 whole entry): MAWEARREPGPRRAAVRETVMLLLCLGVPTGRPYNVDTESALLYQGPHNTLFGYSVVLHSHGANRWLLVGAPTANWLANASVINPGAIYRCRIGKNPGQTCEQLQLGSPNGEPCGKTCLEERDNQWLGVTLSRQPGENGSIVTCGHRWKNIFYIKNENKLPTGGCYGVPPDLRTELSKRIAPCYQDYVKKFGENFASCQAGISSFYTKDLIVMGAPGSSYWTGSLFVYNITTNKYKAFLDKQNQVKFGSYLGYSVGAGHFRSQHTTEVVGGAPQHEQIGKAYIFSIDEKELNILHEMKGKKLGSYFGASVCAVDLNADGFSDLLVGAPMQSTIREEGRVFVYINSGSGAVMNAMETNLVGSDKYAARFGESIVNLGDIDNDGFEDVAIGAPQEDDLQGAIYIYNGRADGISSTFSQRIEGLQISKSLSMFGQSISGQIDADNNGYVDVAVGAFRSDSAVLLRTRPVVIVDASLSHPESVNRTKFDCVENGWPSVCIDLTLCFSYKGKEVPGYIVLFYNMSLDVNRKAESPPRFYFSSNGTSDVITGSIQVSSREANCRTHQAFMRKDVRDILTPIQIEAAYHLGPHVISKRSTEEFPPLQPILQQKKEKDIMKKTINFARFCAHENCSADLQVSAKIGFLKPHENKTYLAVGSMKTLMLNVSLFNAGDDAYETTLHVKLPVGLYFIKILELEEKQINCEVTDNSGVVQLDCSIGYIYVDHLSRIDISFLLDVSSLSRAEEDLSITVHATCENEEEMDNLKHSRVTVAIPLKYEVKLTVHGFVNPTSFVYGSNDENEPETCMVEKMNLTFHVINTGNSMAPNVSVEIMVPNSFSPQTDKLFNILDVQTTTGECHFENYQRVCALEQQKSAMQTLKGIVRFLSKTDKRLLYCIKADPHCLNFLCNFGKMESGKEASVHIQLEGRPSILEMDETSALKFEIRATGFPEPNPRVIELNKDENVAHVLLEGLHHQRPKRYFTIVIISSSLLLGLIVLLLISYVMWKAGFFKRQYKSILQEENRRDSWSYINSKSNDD

SMILES | IC50 [1] [nM] | also measured
CCCS(=O)(=O)N[C@@H](CNC(=O)CC1CC(c2ccc(C(=N)N)cc2)=NO1)C(=O)O (stereo partly drawn) | 17 | –
N=C(N)c1ccc(C2=NOC(CC(=O)NC[C@H](NS(=O)(=O)c3ccc(C(F)(F)F)cc3)C(=O)O)C2)cc1 (stereo partly drawn) | 170 | –
Cc1ccc(NS(=O)(=O)N[C@@H](CNC(=O)CC2CC(c3ccc(C(=N)N)cc3)=NO2)C(=O)O)cc1 (stereo partly drawn) | 72 | –
CC(C)CNS(=O)(=O)N[C@@H](CNC(=O)CC1CC(c2ccc(C(=N)N)cc2)=NO1)C(=O)O (stereo partly drawn) | 52 | –
Cc1ccc(S(=O)(=O)N[C@@H](CNC(=O)CC2CC(c3ccc(C(=N)N)cc3)=NO2)C(=O)O)o1 (stereo partly drawn) | 160 | –
N=C(N)c1ccc(C2=NOC(CC(=O)NC[C@H](NS(=O)(=O)c3cnn(-c4ccccc4)c3)C(=O)O)C2)cc1 (stereo partly drawn) | 72 | –
N=C(N)c1ccc(C2=NOC(CC(=O)NC[C@H](NS(=O)(=O)c3cccc(C(F)(F)F)c3)C(=O)O)C2)cc1 (stereo partly drawn) | 120 | –
N=C(N)c1ccc(C2=NOC(CC(=O)NC[C@H](NS(=O)(=O)c3ccc(Br)cc3)C(=O)O)C2)cc1 (stereo partly drawn) | 51 | –
CCCc1ccc(S(=O)(=O)N[C@@H](CNC(=O)CC2CC(c3ccc(C(=N)N)cc3)=NO2)C(=O)O)cc1 (stereo partly drawn) | 130 | –
N=C(N)c1ccc(C2=NO[C@@H](CC(=O)NC[C@H](NS(=O)(=O)c3ccccc3C(F)(F)F)C(=O)O)C2)cc1 | 89 | –
Cc1nc(C)c(S(=O)(=O)N[C@@H](CNC(=O)CC2CC(c3ccc(C(=N)N)cc3)=NO2)C(=O)O)s1 (stereo partly drawn) | 36 | inhibition in vivo at 0.025 mg/kg [2]: 54%; inhibition in vivo at 0.025 mg/kg [3]: 8%
Cc1ccccc1S(=O)(=O)N[C@@H](CNC(=O)CC1CC(c2ccc(C(=N)N)cc2)=NO1)C(=O)O (stereo partly drawn) | 41 | inhibition in vivo at 0.025 mg/kg [2]: 97%; inhibition in vivo at 0.025 mg/kg [3]: 99%
N=C(N)c1ccc(C2=NOC(CC(=O)NC[C@H](NS(=O)(=O)c3cccs3)C(=O)O)C2)cc1 (stereo partly drawn) | 24 | –
Cc1noc(C)c1S(=O)(=O)N[C@@H](CNC(=O)C[C@H]1CC(c2ccc(C(=N)N)cc2)=NO1)C(=O)O | 29 | inhibition in vivo at 0.1 mg/kg [4]: 75%; inhibition in vivo at 0.1 mg/kg [5]: 54%; IC50 [6]: 23 nM; IC50 [7]: > 10000 nM; IC50 [8]: > 100000 nM; inhibition [9]: < 15%; Kd [10]: 0.6 nM; Kd [11]: 0.9 nM; inhibition [12]: < 5%; inhibition in vivo at 0.1 mg/kg [13]: 88%
N=C(N)c1ccc(C2=NOC(CC(=O)NC[C@H](NS(=O)(=O)c3cccc(Br)c3)C(=O)O)C2)cc1 (stereo partly drawn) | 60 | –
N=C(N)c1ccc(C2=NO[C@@H](CC(=O)NC[C@H](NS(=O)(=O)c3ccccc3Br)C(=O)O)C2)cc1 | 36 | inhibition in vivo at 0.1 mg/kg [14]: 29%; inhibition in vivo at 0.1 mg/kg [15]: 73%; inhibition in vivo at 0.1 mg/kg [16]: 40%
Cc1noc(C)c1S(=O)(=O)N[C@H](CNC(=O)C[C@H]1CC(c2ccc(C(=N)N)cc2)=NO1)C(=O)O | 23 | IC50 [6]: 25 nM; Kd [10]: 5.9 nM; Kd [17]: 24.1 nM
Cn1cnc(S(=O)(=O)N[C@@H](CNC(=O)CC2CC(c3ccc(C(=N)N)cc3)=NO2)C(=O)O)c1 (stereo partly drawn) | 110 | –
CCCCS(=O)(=O)N[C@@H](CNC(=O)CC1CC(c2ccc(C(=N)N)cc2)=NO1)C(=O)O (stereo partly drawn) | 42 | –
Cc1ccccc1S(=O)(=O)N[C@@H](CNC(=O)C[C@@H]1CC(c2ccc(C(=N)N)cc2)=NO1)C(=O)O | 110 | –
CN(Cc1ccccc1)S(=O)(=O)N[C@@H](CNC(=O)CC1CC(c2ccc(C(=N)N)cc2)=NO1)C(=O)O (stereo partly drawn) | 86 | –
N=C(N)c1ccc(C2=NOC(CC(=O)NC[C@H](NS(=O)(=O)c3ccccc3-c3ccccc3)C(=O)O)C2)cc1 (stereo partly drawn) | 80 | inhibition in vivo at 0.025 mg/kg [3]: 65%
